AF4-AF9 inh: MLL-AF4/AF9 protein interaction inhibition | P42568 | 0.47% of 350,000 active | inhibition, % at 10 µM | AlphaScreen, biotin-AF4 peptide binding to FLAG-AF9;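 active means every replicate reaching a set inhibition limit, whatever the replicate mean, cut at about 25% in these data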;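 further: 0% = plate neutral control median and 100% = total signal loss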
ERAP1 HTS inh: ERAP1 (human) enzyme inhibition; 0.15% of 340,000 active; inhibition, % at 10.7 µM; Q9NZ08; AID 652197; recombinant ERAP1, Leu-AMC fluorescence, 60 min;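 active means mean replicate inhibition of at least 30%, or all replicates individually reaching that 30% level; inactive means mean below 30% and not every replicate reaching it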;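 further: 0% = neutral control wells and 100% = L-leucinethiol positive control wells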
E-selectin induc: induces E-selectin expression in human endothelial cells; P16581; HUVEC E-selectin immunofluorescence imaging; normalized: neutral wells 0, TNF-alpha wells 100; activation, % at 7.58 µM; 0.37% of 260,000 active; AID 686992;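 active means mean E-selectin-positive cell signal at least 10% of the positive control, reached in at least 60% of replicates, without over 20% cell loss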
Target sequence (P16581 whole entry, looked up): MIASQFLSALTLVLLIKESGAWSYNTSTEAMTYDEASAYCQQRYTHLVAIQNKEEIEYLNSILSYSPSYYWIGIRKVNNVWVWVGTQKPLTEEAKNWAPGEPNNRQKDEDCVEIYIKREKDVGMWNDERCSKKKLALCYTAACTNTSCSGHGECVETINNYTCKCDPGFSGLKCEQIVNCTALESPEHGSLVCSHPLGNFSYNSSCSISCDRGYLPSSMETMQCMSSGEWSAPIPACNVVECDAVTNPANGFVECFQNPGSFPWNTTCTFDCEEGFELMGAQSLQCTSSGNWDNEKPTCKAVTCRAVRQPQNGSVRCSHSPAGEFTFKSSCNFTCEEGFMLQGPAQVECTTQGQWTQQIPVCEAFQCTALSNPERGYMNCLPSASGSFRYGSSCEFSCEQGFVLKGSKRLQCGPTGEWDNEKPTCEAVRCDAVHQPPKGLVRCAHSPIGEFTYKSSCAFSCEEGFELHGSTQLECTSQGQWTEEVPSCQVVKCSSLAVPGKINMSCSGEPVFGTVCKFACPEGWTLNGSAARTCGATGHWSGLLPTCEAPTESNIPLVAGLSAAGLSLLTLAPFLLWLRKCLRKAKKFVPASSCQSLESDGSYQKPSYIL
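System: HUVEC, human umbilical vein endothelial cells; quantity: 3,000 cells/well; buffer or medium: EGM-2 medium, gelatin-coated wells; dosing: single-point compound dose; detection: immunofluorescence imaging; evaluation: % PE-positive cells; benchmarks: TNF-alpha, DMSO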
S100A4 MyoIIA: inhibitors of human S100A4 binding to myosin IIA peptide; P26447; S100A4/TAMRA-MyoIIA peptide fluorescence polarization; inhibition, % at 10.7 µM; 0.14% of 360,000 active; AID 652163;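 active means mean inhibition of at least 70% across replicates, with every replicate also reaching that level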
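Test system: S100A4 monomer protein. Medium: HEPES buffer with Ca2+, pH 7.2. Reagent: fluorescent myosin IIA peptide, 5 nM. Compound dosing: single-point compound testing. Timing: 5 min between mix addition and reading. Benchmarks: DMSO neutral and TFP positive wells.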
SIRT5 inh: inhibitors of human sirtuin-5 desuccinylase. Q9NXA8. 1.1% of 330,000 active. inhibition, % at 15 µM. AID 652115. Purified SirT5, succinyl-peptide AMC, trypsin-coupled fluorescence; in the data active means inhibition above about 15%
rRNA inh HTS: selective bacterial rRNA inhibition in E. coli. E. coli WT GFP vs humanized-ribosome RFP mutants, fluorescence, 24 h; stronger effect = lower value; DMSO median 0, no signal -100. 1.6% of 350,000 active. GFP signal change (wild-type ribosome), % (test concentration not listed). AID 720706;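 active means significant combined selectivity score with lowered wild-type GFP, culture density cut under 30%, mutant RFP and density less affected; inactive means any of these conditions unmet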
* marks the source's active call; other numbers are inactive results; nt = not tested or not shown. In the library only some 3.4% were active in any assay of this set; here they are far more common.

SMILES | AF4-AF9 inh | ERAP1 HTS inh | E-selectin induc | S100A4 MyoIIA | SIRT5 inh | rRNA inh HTS
Cc1noc(C)c1NC(=O)N(C)C[C@@H]1Oc2cc(C#CCC3CCCC3)ccc2S(=O)(=O)N([C@@H](C)CO)C[C@@H]1C | 29* | 2 | 0 | -6 | 9 | -6
C=CCNc1nnc(Cl)c2ccccc12 | -25 | 0 | nt | 6 | 26* | -9
Cc1c(NC(=S)NC(=O)c2sc3ccccc3c2Cl)cccc1C(=O)O | -2 | -2 | 0 | 0 | 36* | -6
O=C(C[C@H]1CC[C@H]2[C@@H](COC[C@H](O)CN2Cc2ccc(Cl)cc2)O1)NCc1ccccc1Cl | 1 | -2 | 0 | 27 | -2 | -50
CC(=O)N(C)C[C@@H]1OCc2ccccc2-c2ccccc2C(=O)N([C@@H](C)CO)C[C@H]1C | -3 | -2 | -4 | -43 | -9 | -1
Cc1ccc(-c2c[n+](Cc3cccc(Cl)c3)c3n2CCC3)cc1 | 3 | 2 | nt | 0 | -6 | nt
Cn1c(CO)cnc1SCC(=O)c1ccc(F)cc1 | -1 | 3 | 0 | -4 | -1 | -5
O=C(Nc1ccccc1)N1CCCCN2[C@H](CO)[C@@H](c3ccc(Br)cc3)[C@@H]2C1 | -6 | -1 | -1 | 6 | 7 | -10
CC1=NN(c2ccccc2)C(=O)C1C=Nc1ccccc1O (centres undefined) | -2 | -2 | nt | -5 | -3 | -19*
COCCNC(=O)C[C@@H]1C[C@@H]2c3cc(NS(C)(=O)=O)ccc3O[C@@H]2[C@H](CO)O1 | -1 | -1 | 0 | -1 | -3 | 1
CNC[C@@H]1Oc2ncccc2C(=O)N(C)C[C@@H]1C | nt | nt | nt | nt | nt | 2
Cc1n(Cc2ccccc2)c2ccccc2[n+]1Cc1ccccc1 | -2 | 2 | nt | 1 | 3 | -34*
Nc1ccc(Sc2nc3ccccc3[nH]2)cc1 | 0 | 0 | 0 | 13 | -6 | -22*
COc1ccccc1-c1c(C(F)(F)F)oc2cc(OS(C)(=O)=O)ccc2c1=O | -3 | 1 | nt | 0 | -1 | -26*
CCOc1ccc(NC(=S)NCc2ccco2)cc1 | 3 | -2 | nt | 15 | 17* | -19*
COc1ccc2c3c(n(C)c2c1)[C@@H](CO)N(C(=O)C1CC1)CC31CN(C(=O)Nc2cccc(F)c2)C1 | 1 | 0 | 1 | -14 | 3 | -4
CN(Cc1ccccc1)C(=O)c1ccc(NC(=O)Cc2cccc(NC(=O)C3CCN(C(=O)C4CC4)CC3)c2)cc1 | -3 | -2 | nt | -5 | nt | 1
C[C@H]1CN([C@@H](C)CO)C(=O)c2ccccc2-c2ccccc2CO[C@H]1CN(C)C(=O)Nc1cccc(F)c1 | -4 | 3 | 0 | 5 | 1 | -2
CC(C)C#Cc1ccc2c(c1)O[C@H](CN(C)Cc1ccccc1)[C@H](C)CN([C@H](C)CO)S2(=O)=O | 5 | 1 | 0 | 1 | 16* | -16
COc1cc(C=NNC(=O)c2ccc(NS(=O)(=O)c3cccs3)cc2)cc(Br)c1O | 2 | 2 | 0 | -5 | 7 | -31*
CCCNC(=O)N1CC2(CN(Cc3cccc(OC)c3)C2)c2c([nH]c3cc(OC)ccc23)[C@H]1CO | 36* | 1 | 0 | 11 | -1 | -3
CN(C)S(=O)(=O)N1CCN(c2ccccc2)CC1 | 4 | 2 | nt | -1 | -6 | 13
COc1ccc2c3c(n(C)c2c1)[C@H](CO)N(C(=O)c1ccccn1)CC31CCN(C(C)=O)CC1 | -7 | -4 | 0 | 15 | 1 | -1
COc1cc2ccc(=O)oc2c(O[C@@H]2O[C@H](CO)[C@@H](O)[C@H](O)[C@H]2O)c1O | -4 | 59* | 0 | 1 | -34 | 2
CCOCc1c(C(=O)Nc2ccc(OC)nc2)oc2ccccc12 | -4 | 55* | nt | -7 | -1 | -5
SMILES | AF4-AF9 inh | ERAP1 HTS inh | E-selectin induc | S100A4 MyoIIA | SIRT5 inh | rRNA inh HTS
C[C@H](CO)N1C[C@H](C)[C@@H](CN(C)C(=O)Nc2ccc(C(F)(F)F)cc2)Oc2ccc(NC(=O)C3CCCCC3)cc2CC1=O | 0 | 2 | -2 | 7 | -1 | -7
COc1ccc(NC(=O)COC(=O)CCCOc2ccc(Cl)cc2Cl)cc1 | -1 | -5 | 0 | 3 | 1 | -4
O=c1cc2oc3cc(O)c(O)cc3c(-c3ccccc3[N+](=O)[O-])c-2cc1O | 3 | -6 | 0 | -2 | 16* | -38
Cc1noc(C)c1NC(=O)N(C)C[C@H]1OCCCC[C@@H](C)Oc2ccc(NC(=O)Nc3ccc4c(c3)OCO4)cc2C(=O)N([C@@H](C)CO)C[C@H]1C | 4 | -3 | 0 | 15 | -9 | 2
C[C@H]1CN([C@@H](C)CO)C(=O)c2cc(NS(=O)(=O)c3cn(C)cn3)ccc2O[C@@H]1CN(C)Cc1ccc(-c2ccccc2)cc1 | -8 | 0 | 0 | -62 | 2 | 0
COc1cccc(S(=O)(=O)N2CC3(CN(C(=O)Nc4cccc(F)c4)[C@H](CO)c4[nH]c5cc(OC)ccc5c43)C2)c1 | -3 | 4 | 0 | 9 | nt | 2
CNC[C@@H]1OCCCC[C@H](C)Oc2ccc(NS(=O)(=O)c3ccc(C)cc3)cc2C(=O)N([C@H](C)CO)C[C@@H]1C | -10 | -1 | 1 | -6 | 5 | 5
O=C(/C=C/c1ccc([N+](=O)[O-])cc1)c1ccccc(=O)c1O | 12 | 5 | 2 | -2 | 0 | -14*
O=C(c1ccccc1)c1ccc(OCCOCCN2CCN(Cc3ccccc3)CC2)cc1 | 12 | -3 | nt | -6 | -3 | -36*
C[C@H](CO)N1C[C@H](C)[C@@H](CN(C)Cc2ccncc2)Oc2ccc(NS(C)(=O)=O)cc2CC1=O | -2 | 7 | -4 | 4 | 5 | 3
COc1ccc(NC(=O)CSc2nnnn2Cc2ccccc2)cc1 | -2 | 0 | 20 | -3 | -1 | -18
CC(Nc1ccc(Cl)c(Cl)c1)C(=O)NN (centres undefined) | -1 | 6 | 3 | -1 | -3 | -26*

Screens as filed in PubChem BioAssay.
